Experimental data: ChEMBL document CHEMBL1144551, “Enantioselective synthesis and antiviral activity of purine and pyrimidine cyclopentenyl C-nucleosides” (Bioorg Med Chem, 2007)
Activity calls are given as the source filed them. No cut-off for these calls is given here.

Key:
[1] = tested on: Venezuelan equine encephalitis virus; assay: Antiviral activity against Venezulean equine encephalitis virus; assay type: functional, organism-based
Vaccinia virus = assay: Antiviral activity against vaccinia virus; assay type: functional, organism-based; settings: Orthopoxvirus vaccinia
[2] = tested on: Human immunodeficiency virus 1; assay: Antiviral activity against HIV1 LA1 in human PBM cells; assay type: functional, organism-based; settings: Human immunodeficiency virus 1, LA1, PBMC
How it was run: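 Human peripheral blood mononuclear (PBM) cells were infected with HIV-1 strain LAI, and antiviral activity was expressed as EC50.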

SARS-CoV = assay: Antiviral activity against SARS coronavirus; assay type: functional, organism-based; settings: Severe acute respiratory syndrome-related coronavirus
LLC-MK2 = assay: Cytotoxicity against LLC-MK2 cells; assay type: cell-based, Macaca mulatta; settings: rhesus monkey
West Nile virus = assay: Antiviral activity against West Nile virus; assay type: functional, organism-based
Yellow fever virus = assay: Antiviral activity against yellow fever virus; assay type: functional, organism-based
Dengue virus = assay: Antiviral activity against dengue virus; assay type: functional, organism-based
Human alphaherpesvirus 1 = assay: Antiviral activity against HSV1; assay type: functional, organism-based
Punta Toro virus = assay: Antiviral activity against Punta Toro virus; assay type: functional, organism-based
Vero = assay: Cytotoxicity against Vero cells; assay type: cell-based; settings: Chlorocebus sabaeus
Tacaribe virus = assay: Antiviral activity against tacaribe virus; assay type: functional, organism-based; settings: Mammarenavirus tacaribeense
Human alphaherpesvirus 2 = assay: Antiviral activity against herpes simplex virus 2; assay type: functional, organism-based
Human alphaherpesvirus 3 = assay: Antiviral activity against varicella zoster virus; assay type: functional, organism-based
CCRF-CEM = assay: Cytotoxicity against CEM cells; assay type: cell-based; settings: Homo sapiens
[3] = Cytotoxicity against PBM cells; assay type: cell-based; settings: Homo sapiens, PBMC
Hepatitis C virus = assay: Antiviral activity against hepatitis C virus; assay type: functional, organism-based; settings: Hepacivirus hominis
Cowpox virus = assay: Antiviral activity against Cowpox virus; assay type: functional, organism-based

Row | Structure (SMILES) | Activity [1] | Activity (Vaccinia virus) | EC50 [2] | EC90 [2] | EC50 (SARS-CoV) | Activity (LLC-MK2) | EC50 (West Nile virus) | IC50 (West Nile virus) | Activity (Yellow fever virus) | Activity (Dengue virus) | Activity (Human alphaherpesvirus 1) | IC50 (Vero) | Activity (Tacaribe virus) | Activity (Human alphaherpesvirus 2) | Activity (Human alphaherpesvirus 3) | IC50 (CCRF-CEM) | IC50 [3] | Activity (Hepatitis C virus) | EC50 (Cowpox virus) | IC50 (Cowpox virus) | other results
1 | O=c1[nH]cc([C@@H]2C=C(CO)[C@@H](O)[C@H]2O)c(=O)[nH]1 | inactive | inactive | > 100 µM | > 100 µM | 49 µM | Not Active | > 100 µM | > 100 µM | inactive | inactive | inactive | > 100 µM | inactive | inactive | inactive | > 100 µM | > 100 µM | inactive | > 100 µM | > 100 µM | IC50 (SARS-CoV): > 100 µM; EC50 (Punta Toro virus): 65 µM; IC50 (Punta Toro virus): > 100 µM
2 | Nc1nc(O)c2[nH]cc([C@@H]3C=C(CO)[C@@H](O)[C@H]3O)c2n1 | inactive | inactive | > 100 µM | > 100 µM | > 100 µM | Not Active | > 100 µM | > 100 µM | inactive | inactive | inactive | > 100 µM | inactive | inactive | inactive | > 100 µM | > 100 µM | inactive | > 100 µM | > 100 µM | EC50 (Punta Toro virus): 2.5 µM; IC50 (Punta Toro virus): > 100 µM
3 | Nc1ncnc2c1ncn2[C@@H]1C=C(CO)[C@@H](O)[C@H]1O [NEOPLANOCIN A] |  |  |  |  |  |  | > 51 µM |  |  |  |  |  |  |  |  |  |  |  | 8.4 µM | > 300 µM | 
4 | Cc1cn([C@H]2C[C@H](N=[N+]=[N-])[C@@H](CO)O2)c(=O)[nH]c1=O [ZIDOVUDINE] |  |  |  |  |  |  |  |  |  |  |  |  |  |  |  |  | > 100 µM |  |  |  | 
5 | Nc1nc(=O)c([C@@H]2C=C(CO)[C@@H](O)[C@H]2O)c[nH]1 | inactive | inactive | > 100 µM | > 100 µM | > 100 µM | Not Active | 11 µM | > 100 µM | inactive | inactive | inactive | > 100 µM | inactive | inactive | inactive | > 100 µM | > 100 µM | inactive | > 100 µM | > 100 µM | EC50 (Punta Toro virus): > 100 µM; IC50 (Punta Toro virus): > 100 µM
6 | Nc1ncnc2c([C@@H]3C=C(CO)[C@@H](O)[C@H]3O)c[nH]c12 | inactive | inactive | 2 µM | 43.2 µM |  | Not Active | > 100 µM | > 100 µM | inactive | inactive | inactive | > 100 µM | inactive | inactive | inactive | 10.6 µM | 15.6 µM | inactive | > 100 µM | > 100 µM | 
